Assay results from ChEMBL document CHEMBL4680297, “Design, synthesis, and evaluation of substrate - analogue inhibitors of Trypanosoma cruzi ribose 5-phosphate isomerase type B” (Bioorg Med Chem Lett, 2021).
One block for each compound: values may come before it. The source made the active and inactive calls. The rule behind the calls is not given here.

Legend:
[1] = Competitive inhibition of recombinant poly-His-tagged Trypanosoma cruzi Ribose 5-phosphate isomerase type B expressed in Escherichia coli BL21 codon plus (DE3) using ribose 5-phosphate as substrate
Method in brief: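 Coupled spectrophotometric RPI assay, with T. cruzi ribulose 5-phosphate epimerase (TcRPE-1) as the first coupling enzyme. Inhibitor was tested at 0, 10, 20, 40, 60 and 80 μM, each at R5P 0.4, 0.8 and 2 mM. Ki came from Dixon plots (1/V vs [inhibitor]), as the X-axis intersection of the three lines. Inhibition type was assigned from [R5P]/V vs [inhibitor] plots (Cornish-Bowden). Mean of four independent experiments.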

Trypanosoma cruzi [2] = test: Trypanocidal activity against Trypanosoma cruzi trypomastigotes expressing beta galactosidase infected in NIH/3T3 cells assessed as parasite growth inhibition by reporter assay; assay type: functional, organism-based; conditions: NIH3T3
Method in brief: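 Tulahuen strain expressing β-galactosidase. Trypomastigotes added to NIH-3T3 fibroblasts together with compound, up to 50 μM, covering infection and intracellular amastigote growth. β-Galactosidase activity taken as parasite viability. IC50 from dose-response fits, in triplicate. Amphotericin B positive control.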

Trypanosoma cruzi [3] = test: Inhibition of Trypanosoma cruzi Ribose 5-phosphate isomerase type B assessed as residual activity at 1 mM using ribose 5-phosphate as substrate relative to control
Method in brief: (§1)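 TcRPI-B activity on R5P, measured by coupled enzyme assay (TcRPE-1 first coupling enzyme), with compound at 0.2, 0.5, 1.0 or 2.0 mM, as % of control activity. Mean of three independent determinations ± SEM.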

Trypanosoma cruzi [4] = test: Inhibition of Trypanosoma cruzi Ribose 5-phosphate isomerase type B assessed as residual activity at 0.5 mM using ribose 5-phosphate as substrate relative to control; method in brief: as §1
NIH3T3 = test: Cytotoxicity against mouse NIH/3T3 cells; assay type: cell-based
Trypanosoma cruzi [5] = test: Inhibition of Trypanosoma cruzi Ribose 5-phosphate isomerase type B assessed as residual activity at 0.2 mM using ribose 5-phosphate as substrate relative to control; method in brief: as §1
Trypanosoma cruzi [6] = test: Inhibition of Trypanosoma cruzi RPE1 assessed as residual activity at 0.5 mM relative to control
Method in brief: (§2)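 TcRPE-1 (first enzyme of the coupled RPI assay) activity measured with compound at 0.2, 0.5, 1.0 or 2.0 mM, as % of uninhibited activity. Mean of three independent determinations ± SEM.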

Trypanosoma cruzi [7] = test: Inhibition of Trypanosoma cruzi RPE1 assessed as residual activity at 0.2 mM relative to control; method in brief: as §2
Trypanosoma cruzi [8] = test: Inhibition of Trypanosoma cruzi Ribose 5-phosphate isomerase type B assessed as residual activity at 2 mM using ribose 5-phosphate as substrate relative to control; method in brief: as §1
Trypanosoma cruzi [9] = test: Inhibition of Trypanosoma cruzi RPE1 assessed as residual activity at 1 mM relative to control; method in brief: as §2
Trypanosoma cruzi [10] = test: Inhibition of Trypanosoma cruzi RPE1 assessed as residual activity at 2 mM relative to control; method in brief: as §2
[11] = Inhibition of Trypanosoma cruzi Ribose 5-phosphate isomerase type B expressed in Escherichia coli BL21 codon plus (DE3) using ribose 5-phosphate as substrate
Trypanosoma cruzi [12] = test: Trypanocidal activity against Trypanosoma cruzi trypomastigotes expressing beta galactosidase infected in NIH/3T3 cells assessed as parasite growth inhibition at up to 50 uM by reporter assay; conditions: dose microM <=50
[13] = Competitive inhibition of Trypanosoma cruzi Ribose 5-phosphate isomerase type B using varying levels of ribose 5-phosphate as substrate by Dixon plot analysis
Method in brief: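 Coupled assay with TcRPE-1 as first coupling enzyme. Inhibitor at 0, 10, 20, 40, 60 and 80 μM, R5P at 0.4, 0.8 and 2 mM. Ki taken from the x-axis intersection of Dixon plots (1/V vs [inhibitor]). Inhibition type assigned from parallel [R5P]/V vs [inhibitor] lines (Cornish-Bowden). Mean of four independent experiments.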

Trypanosoma cruzi [14] = test: Binding affinity to Trypanosoma cruzi Ribose 5-phosphate isomerase type B assessed as covalent bond formation between compound and protein Cys69 residue by trypsin digestion based LC-MS/MS analysis
Method in brief: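 TcRPI-B incubated intact with inhibitor for 30 min, then digested with trypsin to map cysteine modification.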

Compound: O=C(NO)[C@H](O)[C@H](O)COP(=O)(O)O
Ki [1]: 1200 µM

Compound: C[C@@H]1[C@H](O)[C@@H](C)/C=C/C=C/C=C/C=C/C=C/C=C/C=C/[C@H](O[C@@H]2O[C@H](C)[C@@H](O)[C@H](N)[C@@H]2O)C[C@@H]2O[C@](O)(C[C@@H](O)C[C@@H](O)[C@H](O)CC[C@@H](O)C[C@@H](O)CC(=O)O[C@H]1C)C[C@H](O)[C@H]2C(=O)O [AMPHOTERICIN B]
IC50 (Trypanosoma cruzi [2]): 0.23 µM

Compound: O=C(CCl)NCCOP(=O)(O)O
Activity (Trypanosoma cruzi [3]): 98.5% | Activity (Trypanosoma cruzi [4]): 105% | Activity (NIH3T3): Non-Toxic | Activity (Trypanosoma cruzi [5]): 107% | Activity (Trypanosoma cruzi [6]): 103% | Activity (Trypanosoma cruzi [7]): 100% | Activity (Trypanosoma cruzi [8]): 83.7% | Activity (Trypanosoma cruzi [9]): 95.5% | Activity (Trypanosoma cruzi [10]): 82.6%

Compound: O=C[C@H](O)[C@H](O)[C@H](O)[C@H](O)COP(=O)(O)O
Ki [11]: 15000 µM

Activity (Trypanosoma cruzi [3]): 95.3% | Activity (Trypanosoma cruzi [4]): 97.4% | Activity (Trypanosoma cruzi [5]): 98.1% | Activity (Trypanosoma cruzi [6]): 91.9% | Activity (Trypanosoma cruzi [7]): 100% | Activity (Trypanosoma cruzi [8]): 89.2% | Activity (Trypanosoma cruzi [9]): 87.4% | Activity (Trypanosoma cruzi [10]): 85.9%
Compound: O=C(Cc1ccccc1)NCCOP(=O)(O)O
Activity (NIH3T3): Non-Toxic | Activity (Trypanosoma cruzi [12]): inactive

Compound: O=C(CI)NCCOP(=O)(O)O
Activity (Trypanosoma cruzi [3]): 1.2% | IC50 (Trypanosoma cruzi [2]): 17.4 µM | Activity (Trypanosoma cruzi [4]): 7.5% | Activity (NIH3T3): Non-Toxic | Activity (Trypanosoma cruzi [5]): 25.2% | Activity (Trypanosoma cruzi [6]): 89.5% | Activity (Trypanosoma cruzi [7]): 89.5% | Activity (Trypanosoma cruzi [8]): 0% | Ki [13]: 5.5 µM | Activity (Trypanosoma cruzi [14]): Active | Activity (Trypanosoma cruzi [9]): 103% | Activity (Trypanosoma cruzi [10]): 57.4%

Compound: O=C(CF)NCCOP(=O)(O)O
Activity (Trypanosoma cruzi [4]): 2040% | Activity (NIH3T3): Non-Toxic | Activity (Trypanosoma cruzi [6]): 103% | Activity (Trypanosoma cruzi [7]): 111% | Activity (Trypanosoma cruzi [12]): inactive | Activity (Trypanosoma cruzi [9]): 93.2% | Activity (Trypanosoma cruzi [10]): 83.5%

Compound: O=C(CBr)NCCOP(=O)(O)O
Activity (Trypanosoma cruzi [3]): 41.3% | Activity (Trypanosoma cruzi [4]): 62.7% | Activity (NIH3T3): Non-Toxic | Activity (Trypanosoma cruzi [5]): 78.5% | Activity (Trypanosoma cruzi [6]): 85.8% | Activity (Trypanosoma cruzi [7]): 91.1% | Activity (Trypanosoma cruzi [8]): 18.3% | Activity (Trypanosoma cruzi [12]): inactive | Activity (Trypanosoma cruzi [9]): 77.3% | Activity (Trypanosoma cruzi [10]): 65.1%
